Assay results taken from ChEMBL document CHEMBL3351316, “Scaffold hopping approach on the route to selective tankyrase inhibitors” (Eur J Med Chem, 2014).

Legend:
[1] = Lipophilicity, log D of the compound at pH 7.4; format: physicochemical; conditions: buffer
[2] = target: Poly [ADP-ribose] polymerase 2 (Homo sapiens) (UniProt Q9UGN5); test: Inhibition of human recombinant PARP2 incubated for 1 hr using histone substrate at 1 uM by luminescence based assay
Outline: (§1)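 Recombinant PARP enzyme reactions were run in duplicate for 1 h at rt on histone-coated plates in Tris·HCl pH 8.0 buffer with NAD+, biotinylated NAD+ and activated DNA. Detection used streptavidin-HRP for 30 min at rt, then a chemiluminescent developer. % inhibition = 100 − % activity, scaled between the no-compound (100%) and no-enzyme (0%) signals.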

[3] = target: Tankyrase 1/2 (Homo sapiens) (UniProt Q9H2K2+O95271); test: Inhibition of tankyrase in human DLD1 cells assessed as reduction in Wnt activity at 10 uM after 24 hrs by TCF-luciferase reporter gene assay; format: cell-based; conditions: DLD-1
Outline: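 DLD-1 cells were transduced with a TOP-TCF firefly luciferase lentivirus plus a renilla luciferase lentivirus (1:20), with renilla used to normalise for infection efficiency. Compound was tested at 10 μM for 24 h, with DMSO as the negative control. Cells were then lysed for dual-luciferase read-out, and activity was taken as the TOP/RL ratio. Data are the average of at least three separate experiments ± SD.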

[4] = target: Poly [ADP-ribose] polymerase 2 (Homo sapiens) (UniProt Q9UGN5); test: Inhibition of human recombinant PARP2 incubated for 1 hr using histone substrate at 10 uM by luminescence based assay; outline: as §1
[5] = target: T1, Poly [ADP-ribose] polymerase tankyrase-1 (Homo sapiens, UniProt O95271); test: Inhibition of GST-tagged human recombinant TNKS1 incubated for 1 hr using NAD+, biotinylated NAD+ and activated DNA by luminescence based assay
T1 sequence (O95271 whole entry): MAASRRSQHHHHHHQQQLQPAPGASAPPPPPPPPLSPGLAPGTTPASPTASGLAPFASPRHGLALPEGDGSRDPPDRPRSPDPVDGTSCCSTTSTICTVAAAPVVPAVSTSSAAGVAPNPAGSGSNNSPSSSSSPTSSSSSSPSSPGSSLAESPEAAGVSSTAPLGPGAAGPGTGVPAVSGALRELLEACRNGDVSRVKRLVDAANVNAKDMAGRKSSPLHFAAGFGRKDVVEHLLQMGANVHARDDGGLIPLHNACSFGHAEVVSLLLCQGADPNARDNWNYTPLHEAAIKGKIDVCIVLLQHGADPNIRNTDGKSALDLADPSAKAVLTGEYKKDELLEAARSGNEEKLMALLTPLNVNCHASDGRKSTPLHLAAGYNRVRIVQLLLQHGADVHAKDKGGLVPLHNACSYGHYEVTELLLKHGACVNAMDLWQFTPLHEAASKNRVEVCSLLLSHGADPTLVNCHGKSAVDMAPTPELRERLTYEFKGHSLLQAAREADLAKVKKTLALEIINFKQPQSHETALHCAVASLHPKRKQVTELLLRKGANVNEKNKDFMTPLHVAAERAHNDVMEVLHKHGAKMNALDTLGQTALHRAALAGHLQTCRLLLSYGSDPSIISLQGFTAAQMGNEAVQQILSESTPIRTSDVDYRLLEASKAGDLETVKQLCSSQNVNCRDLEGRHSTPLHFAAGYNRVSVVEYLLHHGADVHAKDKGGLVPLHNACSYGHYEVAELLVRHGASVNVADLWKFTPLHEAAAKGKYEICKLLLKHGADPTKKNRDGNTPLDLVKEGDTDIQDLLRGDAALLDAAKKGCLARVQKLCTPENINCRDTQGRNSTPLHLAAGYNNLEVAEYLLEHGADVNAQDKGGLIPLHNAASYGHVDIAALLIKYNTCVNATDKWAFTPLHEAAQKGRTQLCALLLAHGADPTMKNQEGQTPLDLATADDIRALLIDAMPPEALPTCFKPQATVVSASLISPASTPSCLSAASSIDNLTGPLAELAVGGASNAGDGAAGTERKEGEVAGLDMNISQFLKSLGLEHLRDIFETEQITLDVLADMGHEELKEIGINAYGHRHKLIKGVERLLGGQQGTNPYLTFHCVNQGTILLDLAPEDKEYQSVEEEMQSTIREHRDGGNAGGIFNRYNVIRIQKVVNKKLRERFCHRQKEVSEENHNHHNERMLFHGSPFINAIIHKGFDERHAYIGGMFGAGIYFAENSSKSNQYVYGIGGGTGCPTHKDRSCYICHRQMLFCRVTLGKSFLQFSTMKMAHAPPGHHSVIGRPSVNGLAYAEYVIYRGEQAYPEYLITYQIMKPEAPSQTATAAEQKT

[6] = target: Protein mono-ADP-ribosyltransferase PARP14 (Homo sapiens) (UniProt Q460N5); test: Inhibition of human recombinant PARP14 at 100 uM incubated for 1 hr using NAD+, biotinylated NAD+ and activated DNA by luminescence based assay; outline: as §1
Protein mono-ADP-ribosyltransferase PARP14 (Homo sapiens), sequence (Q460N5 whole entry): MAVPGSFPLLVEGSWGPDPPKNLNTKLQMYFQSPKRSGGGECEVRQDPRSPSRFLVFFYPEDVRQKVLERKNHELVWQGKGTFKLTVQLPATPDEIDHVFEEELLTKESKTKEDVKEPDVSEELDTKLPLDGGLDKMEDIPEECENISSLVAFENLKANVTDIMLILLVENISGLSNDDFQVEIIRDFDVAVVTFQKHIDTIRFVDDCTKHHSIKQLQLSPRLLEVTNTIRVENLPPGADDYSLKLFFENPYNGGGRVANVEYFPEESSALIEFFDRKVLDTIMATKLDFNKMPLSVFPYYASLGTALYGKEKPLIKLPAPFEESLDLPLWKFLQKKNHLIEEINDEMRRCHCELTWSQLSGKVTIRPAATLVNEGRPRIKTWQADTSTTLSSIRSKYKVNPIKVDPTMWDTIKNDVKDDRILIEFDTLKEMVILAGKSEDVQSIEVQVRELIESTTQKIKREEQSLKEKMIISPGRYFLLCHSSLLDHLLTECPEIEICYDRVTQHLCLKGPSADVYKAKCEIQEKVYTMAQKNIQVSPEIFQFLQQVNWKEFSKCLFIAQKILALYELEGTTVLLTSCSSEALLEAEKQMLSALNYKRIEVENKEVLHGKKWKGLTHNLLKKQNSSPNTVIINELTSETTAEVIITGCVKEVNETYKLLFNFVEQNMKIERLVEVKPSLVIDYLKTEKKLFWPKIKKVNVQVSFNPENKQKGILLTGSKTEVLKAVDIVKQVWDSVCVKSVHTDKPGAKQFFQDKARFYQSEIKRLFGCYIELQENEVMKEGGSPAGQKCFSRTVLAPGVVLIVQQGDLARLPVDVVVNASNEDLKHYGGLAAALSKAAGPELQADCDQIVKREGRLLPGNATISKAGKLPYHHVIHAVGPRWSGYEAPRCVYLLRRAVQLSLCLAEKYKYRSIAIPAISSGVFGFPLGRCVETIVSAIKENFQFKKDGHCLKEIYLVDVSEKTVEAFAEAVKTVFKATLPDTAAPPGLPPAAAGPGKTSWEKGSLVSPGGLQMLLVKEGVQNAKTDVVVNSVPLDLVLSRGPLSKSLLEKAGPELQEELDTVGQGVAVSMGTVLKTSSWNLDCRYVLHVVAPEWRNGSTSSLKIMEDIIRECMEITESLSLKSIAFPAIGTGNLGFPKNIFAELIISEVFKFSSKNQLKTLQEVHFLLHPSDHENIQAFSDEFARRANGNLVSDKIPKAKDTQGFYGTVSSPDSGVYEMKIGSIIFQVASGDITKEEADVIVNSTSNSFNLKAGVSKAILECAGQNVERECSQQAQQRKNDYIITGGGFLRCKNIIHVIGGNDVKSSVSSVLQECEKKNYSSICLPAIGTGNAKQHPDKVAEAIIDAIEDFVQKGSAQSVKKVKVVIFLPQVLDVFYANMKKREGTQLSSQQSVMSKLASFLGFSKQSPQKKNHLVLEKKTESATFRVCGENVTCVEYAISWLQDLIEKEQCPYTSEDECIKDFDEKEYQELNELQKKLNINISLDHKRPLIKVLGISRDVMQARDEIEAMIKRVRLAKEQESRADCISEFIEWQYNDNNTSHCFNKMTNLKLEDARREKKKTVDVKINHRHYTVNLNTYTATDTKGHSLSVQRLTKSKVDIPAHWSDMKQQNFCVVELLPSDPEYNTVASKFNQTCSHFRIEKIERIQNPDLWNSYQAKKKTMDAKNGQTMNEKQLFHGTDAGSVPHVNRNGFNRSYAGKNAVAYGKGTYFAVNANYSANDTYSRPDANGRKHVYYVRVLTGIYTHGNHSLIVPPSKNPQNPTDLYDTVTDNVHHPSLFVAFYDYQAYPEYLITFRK

Poly [ADP-ribose] polymerase 2 (Homo sapiens), sequence (Q9UGN5 whole entry): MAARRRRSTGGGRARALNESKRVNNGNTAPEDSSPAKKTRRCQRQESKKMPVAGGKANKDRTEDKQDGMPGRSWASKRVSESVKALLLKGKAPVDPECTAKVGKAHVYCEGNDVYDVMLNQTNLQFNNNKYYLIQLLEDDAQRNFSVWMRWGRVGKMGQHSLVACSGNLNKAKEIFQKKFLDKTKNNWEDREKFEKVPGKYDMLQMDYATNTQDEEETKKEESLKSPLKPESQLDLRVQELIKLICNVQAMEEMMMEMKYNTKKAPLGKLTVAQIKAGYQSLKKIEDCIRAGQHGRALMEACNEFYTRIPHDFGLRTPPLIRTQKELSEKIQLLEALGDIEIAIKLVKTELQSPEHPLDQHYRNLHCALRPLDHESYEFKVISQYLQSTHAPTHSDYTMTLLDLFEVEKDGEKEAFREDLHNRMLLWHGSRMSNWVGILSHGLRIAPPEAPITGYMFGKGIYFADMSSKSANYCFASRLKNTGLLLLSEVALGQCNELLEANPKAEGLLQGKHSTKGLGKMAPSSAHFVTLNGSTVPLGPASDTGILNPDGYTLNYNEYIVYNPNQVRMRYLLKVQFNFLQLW
Tankyrase 1/2 (Homo sapiens), sequence (Q9H2K2 whole entry, looked up, one chain of several): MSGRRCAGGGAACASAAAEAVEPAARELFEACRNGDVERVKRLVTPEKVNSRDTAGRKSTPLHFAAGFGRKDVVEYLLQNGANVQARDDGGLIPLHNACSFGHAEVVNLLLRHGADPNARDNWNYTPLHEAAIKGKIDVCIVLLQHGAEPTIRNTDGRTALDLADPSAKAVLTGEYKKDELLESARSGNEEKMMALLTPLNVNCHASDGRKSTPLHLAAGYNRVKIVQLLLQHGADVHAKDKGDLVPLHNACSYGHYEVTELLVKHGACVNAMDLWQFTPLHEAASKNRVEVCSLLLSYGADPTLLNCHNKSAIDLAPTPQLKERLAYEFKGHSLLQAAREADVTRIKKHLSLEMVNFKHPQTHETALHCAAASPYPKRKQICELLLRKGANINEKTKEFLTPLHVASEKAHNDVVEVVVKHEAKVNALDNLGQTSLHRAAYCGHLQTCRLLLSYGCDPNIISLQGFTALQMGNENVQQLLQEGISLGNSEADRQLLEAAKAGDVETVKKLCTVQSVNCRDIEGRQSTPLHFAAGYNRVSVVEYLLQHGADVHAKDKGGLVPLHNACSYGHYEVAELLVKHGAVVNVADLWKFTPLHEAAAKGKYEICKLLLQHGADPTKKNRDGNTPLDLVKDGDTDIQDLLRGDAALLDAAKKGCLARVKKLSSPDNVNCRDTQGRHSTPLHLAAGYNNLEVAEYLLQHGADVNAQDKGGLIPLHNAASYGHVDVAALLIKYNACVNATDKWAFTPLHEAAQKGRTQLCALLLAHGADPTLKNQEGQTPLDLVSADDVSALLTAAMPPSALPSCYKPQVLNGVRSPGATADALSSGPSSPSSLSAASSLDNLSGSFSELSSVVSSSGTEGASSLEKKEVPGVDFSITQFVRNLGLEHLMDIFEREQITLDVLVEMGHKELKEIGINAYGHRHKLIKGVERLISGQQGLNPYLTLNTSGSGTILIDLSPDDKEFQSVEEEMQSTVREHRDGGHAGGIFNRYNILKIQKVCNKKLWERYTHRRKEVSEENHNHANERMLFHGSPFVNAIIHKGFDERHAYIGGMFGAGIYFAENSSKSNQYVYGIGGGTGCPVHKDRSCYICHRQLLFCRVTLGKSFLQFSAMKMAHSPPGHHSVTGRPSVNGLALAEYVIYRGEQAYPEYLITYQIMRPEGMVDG

inhibition [6]	SMILES	logD [1]	inhibition [2]	inhibition [3]	inhibition [4]	IC50 [5]
–	Oc1cc(-c2ccccc2)c2ccccc2n1	3.03	3%	–	–	–
–	O=c1[nH]ccc2ccsc12	1.24	24%	–	–	–
–	COc1ccc2sc3c(O)nc4ccccc4c3c2c1	3.59	17%	21%	–	–
–	Oc1nc(-c2ccc(C(F)(F)F)cc2)nc2c1CSCC2	–	–	–	100%	–
–	O=c1[nH]c2ccccc2c2ccsc12	2.65	91%	–	–	–
–	O=c1[nH]c(-c2ccccc2)cc2c1sc1ccccc12	3.63	11%	–	–	181 nM
–	O=c1[nH]c(-c2ccccc2)cc2ccsc12	2.53	26%	–	–	–
–	O=c1[nH]c(-c2ccccc2)nc2c3c(sc12)CCCC3	4.11	11%	–	–	–
–	O=c1[nH]c(-c2cccs2)nc2c1sc1ccccc12	3.52	9%	–	–	–
–	O=c1[nH]c(C2CCCCC2)nc2c1sc1ccccc12	3.89	14%	–	–	–
–	O=c1[nH]c2ccccc2c2c1sc1ccccc12	3.75	14%	–	–	90 nM
–	Cc1ccc(-c2nc3c(sc4ccccc43)c(=O)[nH]2)cc1	4.13	4%	–	–	19.4 nM
–	COc1ccc2c(c1)nc(O)c1sc3ccccc3c12	3.59	27%	37%	–	–
–	O=c1[nH]c(-c2ccccc2)nc2c1sc1ccccc12	3.62	0%	–	–	–
–	O=c1[nH]c2ccccc2c2c1sc1ccc(O)cc12	3.44	93%	–	–	–
–	COc1ccc2c(c1)[nH]c(=O)c1sc3ccc(OC)cc3c12	3.43	12%	–	–	–
–	O=c1[nH]c2cc(O)ccc2c2c1sc1ccccc12	3.43	64%	–	–	–
17%	COc1cccc(/C=C/C(=O)O)c1	–	–	–	–	–
–	O=c1[nH]ccc2c1sc1ccccc12	3.62	34%	–	–	–
